Measured values taken from ChEMBL document CHEMBL1208669, “Synthesis of 2-(pyrimidin-2-yl)-1-phenyl-2,3,4,9-tetrahydro-1H-beta-carbolines as antileishmanial agents” (Eur J Med Chem, 2010).
Values after ≈ are worked out from the molar mass of the structure shown. Active and inactive are the calls of the source. The rule behind the calls is not given here.

Legend:
J774.A1 = test: (§1) Selectivity index, ratio of CC50 for mouse J774A1 cells to IC50 for amastigote of Leishmania donovani MHOM/IN/80/Dd8; format: functional
Outline: (§2)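 Ratio of CC50 (J774A.1 MTT, 72 h) to IC50 against intracellular amastigotes in J774A.1 macrophages (luciferase read-out, 72 h).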

Leishmania donovani [1] = test: Antileishmanial activity against promastigotes of Leishmania donovani MHOM/IN/80/Dd8 at 500 ug/ml after 72 hrs by luciferase reporter gene assay relative to control; format: functional, organism-based
Outline: (§3)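 Dd8 promastigotes transfected with firefly luciferase were kept in medium 199 + 10% FCS with antibiotics under G418. Late-log cells were incubated 72 h with serial drug dilutions, with parallel DMSO dilutions as controls. An aliquot was mixed 1:1 with Steady Glo and luminescence read as RLU. % inhibition = (N − n) × 100/N versus untreated control RLU; tested as serial dilutions or single concentration.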

Vero [2] = test: Cytotoxicity against african green monkey Vero cells by MTT assay; format: cell-based; conditions: chlorocebus sabaeus
KB [3] = test: Cytotoxicity against human KB cells by MTT assay; format: functional, cell-based
MCF7 [4] = test: Cytotoxicity against human MCF7 cells by MTT assay; format: functional, cell-based
[5] = as §1; format: functional, J774.A1; outline: as §2
C-33-A [6] = test: Cytotoxicity against human C33A cells by MTT assay; format: functional, cell-based
Leishmania donovani [7] = test: Antileishmanial activity against amastigote of Leishmania donovani MHOM/IN/80/Dd8 infected in mouse J774A1 cells after 72 hrs by luciferase reporter gene assay; format: functional, organism-based; conditions: MHOM/IN/80/Dd8, J774.A1, 72 h
Outline: (§4)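 J774A.1 macrophages were seeded at 1.5 × 10⁴ cells/well in RPMI-1640 + 10% FCS, 37 °C, CO₂, for 24 h. They were then infected with stationary-phase luciferase-transfected Dd8 promastigotes (2.25 × 10⁵/well), which transform to amastigotes. Compounds (0.25–10 range) were added in fresh medium for 72 h. Medium was removed, PBS and Steady Glo added, and luminescence read. Inhibition vs untreated controls; IC50 by logit regression.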

[8] = Cytotoxicity against mouse J774A1 cells after 72 hrs by MTT assay; format: cell-based, J774.A1
Outline: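 J774A.1 cells were grown in RPMI + 10% FCS with gentamycin. Exponential cells (1 × 10⁴/well) were exposed to a range of drug concentrations (DMSO stocks diluted in complete medium) for 72 h at 37 °C in humidified CO₂/air. MTT was added, formazan dissolved in DMSO after 15 min shaking, and absorbance read at 544 nm. CC50 is the 50% viability reduction versus medium-only cells.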

Leishmania donovani [9] = test: Antileishmanial activity against promastigotes of Leishmania donovani MHOM/IN/80/Dd8 after 72 hrs by luciferase reporter gene assay relative to control; format: functional; outline: as §3
DU-145 [10] = test: Cytotoxicity against human DU145 cells by MTT assay; format: functional, cell-based
MCF7 [11] = test: Cytotoxicity against human MCF7 cells up to 50 ug/ml by MTT assay; format: functional, cell-based
KB [12] = test: Cytotoxicity against human KB cells up to 50 ug/ml by MTT assay; format: functional, cell-based
Vero [13] = test: Cytotoxicity against african green monkey Vero cells up to 50 ug/ml by MTT assay; format: cell-based; conditions: chlorocebus sabaeus
Leishmania donovani [14] = test: Antileishmanial activity against amastigote of Leishmania donovani MHOM/IN/80/Dd8 infected in mouse J774A1 cells at 0.25 to 10 ug/ml after 72 hrs by luciferase reporter gene assay; format: functional, organism-based; conditions: j774.a1; outline: as §4
C-33-A [15] = test: Cytotoxicity against human C33A cells up to 50 ug/ml by MTT assay; format: functional, cell-based
DU-145 [16] = test: Cytotoxicity against human DU145 cells up to 50 ug/ml by MTT assay; format: functional, cell-based

Row | Compound | Ratio CC50/IC50 (J774.A1) | inhibition (Leishmania donovani [1]) | IC50 (Vero [2]) | IC50 (KB [3]) | IC50 (MCF7 [4]) | Ratio CC50/IC50 [5] | IC50 (C-33-A [6]) | IC50 (Leishmania donovani [7]; read-out: IC50) | CC50 at 72 h ([8]; read-out: CC50) | inhibition (INH) (Leishmania donovani [9]) | IC50 (DU-145 [10]) | Activity (MCF7 [11]) | Activity (KB [12]) | Activity (Vero [13]) | IC50 (Leishmania donovani [14]) | Activity (C-33-A [15]) | Activity (DU-145 [16]) | IC50 (Leishmania donovani [7]) | CC50 at 72 h [8]
1 | sodiumstilbogluconate | 6.38 | 40% |  |  |  |  |  |  |  |  |  |  |  |  |  |  |  |  | 
2 | CN1CCN(c2cc(N3CCN(C)CC3)nc(NCCc3c[nH]c4ccccc34)n2)CC1 |  |  | 29.7 µg/mL (≈ 68.3 µM) | 33.4 µg/mL (≈ 76.9 µM) | 35.2 µg/mL (≈ 81 µM) | 10.55 | 26 µg/mL (≈ 59.8 µM) | 1.74 µg/mL (≈ 4 µM) | 18.4 µg/mL (≈ 42.3 µM) | 100% | 21.3 µg/mL (≈ 49 µM) |  |  |  |  |  |  |  | 
3 | COc1cccc(C2c3[nH]c4ccccc4c3CCN2c2nc(Cl)cc(Cl)n2)c1 (racemic) |  |  |  |  |  |  |  |  |  | 44.33% |  | inactive | inactive | Non-toxic | Not Active | inactive | inactive |  | 
4 | Clc1cc(Cl)nc(NCCc2c[nH]c3ccccc23)n1 |  |  |  |  |  | 2.8 |  | 7.34 µg/mL (≈ 23.9 µM) | 20.6 µg/mL (≈ 67 µM) | 99.78% |  | inactive | inactive | Non-toxic |  | inactive | inactive |  | 
5 | N=C(N)c1ccc(OCCCCCOc2ccc(C(=N)N)cc2)cc1 [PENTAMIDINE] |  |  |  |  |  |  |  |  | 25.1 µg/mL (≈ 73.9 µM) | 100% |  |  |  |  |  |  |  |  | 
6 | COc1ccc(C2c3[nH]c4ccccc4c3CCN2c2nc(Cl)cc(Cl)n2)cc1 (racemic) |  |  | 9.8 µg/mL (≈ 23 µM) | 4.5 µg/mL (≈ 10.6 µM) | 5.2 µg/mL (≈ 12.2 µM) |  | 4.2 µg/mL (≈ 9.87 µM) | 3.57 µg/mL (≈ 8.39 µM) |  | 81.68% | 10.1 µg/mL (≈ 23.7 µM) |  |  |  |  |  |  |  | 
7 | COc1cc(C2c3[nH]c4ccccc4c3CCN2c2nc(Cl)cc(Cl)n2)cc(OC)c1OC (racemic) |  |  |  |  |  |  |  | 3.81 µg/mL (≈ 7.85 µM) |  | 81.68% |  | inactive | inactive | Non-toxic |  | inactive | inactive |  | 
8 | COc1ccc(OC)c(C2c3[nH]c4ccccc4c3CCN2c2nc(Cl)cc(Cl)n2)c1 (racemic) |  |  |  |  |  |  |  |  |  | 85.34% |  | inactive | inactive | Non-toxic | Not Active | inactive | inactive |  | 
9 | COc1ccc(C2c3[nH]c4ccccc4c3CCN2c2nc(Cl)cc(Cl)n2)cc1OC (racemic) |  |  |  |  |  | 15.43 |  | 1.93 µg/mL (≈ 4.24 µM) | 29.8 µg/mL (≈ 65.4 µM) | 93.06% |  | inactive | inactive | Non-toxic |  | inactive | inactive |  | 
10 | CN1CCN(c2cc(N3CCN(C)CC3)nc(N3CCc4c([nH]c5ccccc45)C3c3ccc4c(c3)OCO4)n2)CC1 (racemic) |  |  | 2.6 µg/mL (≈ 4.59 µM) | 2 µg/mL (≈ 3.53 µM) | 1.2 µg/mL (≈ 2.12 µM) | 5.71 | 1.1 µg/mL (≈ 1.94 µM) | 0.49 µg/mL (≈ 0.865 µM) | 2.8 µg/mL (≈ 4.94 µM) | 99.96% | 1.5 µg/mL (≈ 2.65 µM) |  |  |  |  |  |  |  | 
11 | Cc1ccc(C2c3[nH]c4ccccc4c3CCN2c2nc(Cl)cc(Cl)n2)cc1 (racemic) |  |  | 33.7 µg/mL (≈ 82.3 µM) | 21.6 µg/mL (≈ 52.8 µM) | 28 µg/mL (≈ 68.4 µM) | 4.09 | 24.9 µg/mL (≈ 60.8 µM) |  |  | 84.15% | 20.2 µg/mL (≈ 49.4 µM) |  |  |  |  |  |  | 6 µg/mL (≈ 14.7 µM) | 24.6 µg/mL (≈ 60.1 µM)
